{"data": "Experimental data of several laboratories", "sample": "plasma"}
{"SMILES": "O=C1CCC(N2Cc3cc(C4CCN(Cc5ccccc5)CC4)ccc3C2=O)C(=O)N1 (stereo not drawn)", "system": "male Sprague-Dawley rat", "conditions": "intravenous, 1 mg/kg", "Cmax": "113 ng/mL"}
{"SMILES": "COc1cc(-c2cc(C(C)=O)n3ccccc23)c(OC)cc1Cn1ccnc1", "system": "male Sprague-Dawley rat", "conditions": "intravenous, 5 mg/kg", "Cmax": "4120 ng/mL"}
{"SMILES": "COc1ccc(N(Cc2csc(-c3ccccc3)n2)C(=O)CCCCCC(=O)NO)cc1", "system": "female Sprague-Dawley rat", "conditions": "oral, 30 mg/kg", "Cmax": "4.73 ng/mL"}
{"SMILES": "CONC(=O)c1cccc2c1cc(C)n2-c1nc2c(c(NCc3ccccc3)n1)CCCN2", "system": "male Sprague-Dawley rat", "conditions": "oral, 10 mg/kg, single dose", "Cmax": "23.4 ng/mL"}
{"SMILES": "CCCCC(=O)Nc1ccc(-c2ccc3ncn(CCC)c(=O)c3c2)cn1", "system": "male rat", "conditions": "intravenous, 2.5 mg/kg", "Cmax": "3090 ng/mL"}
{"SMILES": "COc1nc(-c2cccc(-c3ccccc3)c2C)ccc1CNCCNC(=O)CCCCCCCCCCC(=O)N1CCN(CCNC(=O)c2cc3c(=O)n4cccc(C)c4nc3n(CCc3cccs3)c2=N)CC1", "system": "male Sprague-Dawley rat", "conditions": "oral, 40 mg/kg", "Cmax": "20.2 ng/mL"}
{"SMILES": "Cc1cc2c(C(N)=O)cccc2n1-c1nc2c(c(NCc3ccccc3)n1)CCCN2", "system": "male Sprague-Dawley rat", "conditions": "intravenous, 1 mg/kg, single dose", "Cmax": "802 ng/mL"}
{"SMILES": "CNC(=O)c1cc(Oc2ccc(NC(=O)Nc3ccc(Cl)c(C(F)(F)F)c3)cc2)ccn1", "system": "male Sprague-Dawley rat", "conditions": "oral, 100 mg/kg, single dose", "Cmax": "956 ng/mL"}
{"SMILES": "C[C@H]1Oc2cc(cnc2N)-c2c(nn(C)c2C#N)CN(C)C(=O)c2ccc(F)cc21", "system": "male Sprague-Dawley rat", "conditions": "oral, 10 mg/kg, single dose", "Cmax": "468 ng/mL"}
{"SMILES": "CC[C@H](C)[C@H](NC(=O)[C@@H]1CCCN1C(=O)CNC(=O)[C@H](Cc1ccccc1)NC(=O)[C@H](CC(N)=O)NC(=O)[C@H](CC(N)=O)NC(=O)[C@H](CO)NC(=O)[C@H](CO)NC(=O)[C@H](Cc1c[nH]cn1)NC(=O)[C@H](CCCNC(=N)N)NC(=O)[C@H](CC(C)C)NC(=O)[C@H](Cc1ccccc1)NC(=O)[C@H](CCC(=O)O)NC(=O)[C@H](C)NC(=O)[C@H](CC(C)C)NC(=O)[C@H](CCCNC(=N)N)NC(=O)[C@H](CCC(N)=O)NC(=O)[C@@H](NC(=O)[C@H](C)NC(=O)[C@@H]1CSSC[C@H](NC(=O)[C@H](CCCCN)NC(=O)CC[C@H](NC(=O)CCCCCCCCCCCCCCCCCCC(=O)O)C(=O)O)C(=O)N[C@@H](CC(N)=O)C(=O)N[C@@H]([C@@H](C)O)C(=O)N[C@@H](C)C(=O)N[C@@H]([C@@H](C)O)C(=O)N1)[C@@H](C)O)C(=O)N[C@@H](CC(C)C)C(=O)N1CCC[C@H]1C(=O)N1CCC[C@H]1C(=O)N[C@H](C(=O)N[C@@H](CC(N)=O)C(=O)N[C@H](C(=O)NCC(=O)N[C@@H](CO)C(=O)N[C@@H](CC(N)=O)C(=O)N[C@H](C(=O)N1CCC[C@H]1C(N)=O)[C@@H](C)O)C(C)C)[C@@H](C)O", "system": "male Sprague-Dawley rat", "conditions": "subcutaneous, 30 nmol/kg, single dose", "Cmax": "98.8 nM"}
{"SMILES": "CC(=O)O[C@@H]1CC[C@@]2(C)[C@@H](CC[C@]3(C)[C@@H]2C(=O)C=C2[C@@H]4[C@@H](C)[C@H](C)CC[C@]4(C)CC[C@]23C)[C@@]1(C)C(=O)O", "system": "female Wistar rat", "conditions": "oral, 1 mg/kg, single dose", "Cmax": "3360 ng/mL"}
{"SMILES": "C=CC(=O)N1CCC([C@@H]2CCNc3c(C(N)=O)c(-c4ccc(Oc5ccccc5)cc4)nn32)CC1", "system": "Sprague-Dawley rat", "conditions": "oral, 16 mg/kg", "Cmax": "426 ng/mL"}
{"SMILES": "C=CCn1c(=O)c2cnc(Nc3ccc(N4CCN(C)CC4)cc3)nc2n1-c1ccc2c(n1)[C@@](O)(CC)CC2", "system": "rat", "conditions": "oral, 60 mg/kg", "Cmax": "4000 nM"}
{"SMILES": "[2H]C([2H])([2H])NC(=O)c1cc(Oc2ccc(NC(=O)Nc3ccc(Cl)c(C(F)(F)F)c3)cc2)ccn1", "system": "rat", "conditions": "oral, 40 mg/kg, single dose", "Cmax": "7420 ng/mL"}
{"SMILES": "COc1cc(C2C3=C(COC3=O)N(CCO)c3cc4c(cc32)CCC4)cc(OC)c1OC (stereo not drawn)", "system": "female Sprague-Dawley rat", "conditions": "intraperitoneal, 50 mg/kg", "Cmax": "915 ng/mL"}
